Tested on: HEK-293T
Assay: Multiplex assay against HEK293T;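 as to Population Tubulin-Different-Phenotype (%): share of the cells with healthy nuclei that show this phenotype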
Assay type: toxicity, cell-based
Settings: human
In short: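 Hoechst33342, BioTracker Green Microtubule Cytoskeleton Dye, MitoTracker Red and Annexin V Alexa Fluor 680 were added to live cells at seeding, and imaging on a CQ1 microscope at 37°C and 5% CO2 followed compound addition. Gating by CellPathfinder machine learning separated cells into Hoechst high-intensity objects or normal cells, then normal cells into healthy, pyknosed or fragmented nuclei, then pyknosed cells into mitotic or apoptotic. Per cents of healthy-nucleus cells are reported for the tubulin, mitochondrial-mass and membrane-permeability phenotypes.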

[1] = 12 h, 1 µM, compound concentration 1 uM, replicate 1
[2] = 12 h, 1 µM, compound concentration 1 uM, replicate 2
[3] = 12 h, 10 µM, compound concentration 10 uM, replicate 1
[4] = 12 h, 10 µM, compound concentration 10 uM, replicate 2
[5] = 24 h, 1 µM, compound concentration 1 uM, replicate 1
[6] = 24 h, 1 µM, compound concentration 1 uM, replicate 2
[7] = 24 h, 10 µM, compound concentration 10 uM, replicate 1
[8] = 24 h, 10 µM, compound concentration 10 uM, replicate 2
[9] = 48 h, 1 µM, compound concentration 1 uM, replicate 1
[10] = 48 h, 1 µM, compound concentration 1 uM, replicate 2
[11] = 48 h, 10 µM, compound concentration 10 uM, replicate 1
[12] = 48 h, 10 µM, compound concentration 10 uM, replicate 2

In the case of `O=C1NCN(c2ccccc2)C12CCN(CCCOc1ccc(F)cc1)CC2` [SPIRAMIDE], the “Population Apoptotic (%)” value [1] is reported as 41%, the “Population Fragmented Nuclei (%)” value [1] is reported as 15% and the “Population Hoechst High Intensity Objects (%)” value [1] is reported as 12%. The “Population Membrane Permeable-Phenotype (%)” value [1] was 4%, the “Population Mitochondria Different-Phenotype (%)” value [1] was 81% and the “Population Mitotic Cells (%)” value [1] was 58%. For the same molecule, the “Population Normal (%)” value [1] was 87%, the “Population Pyknosed Nuclei (%)” value [1] was 45% and the “Population Tubulin-Different-Phenotype (%)” value [1] was 35%. For the same molecule, the “Total Cell Count” value [1] was 216, the “Population Apoptotic (%)” value [2] was 11% and the “Population Fragmented Nuclei (%)” value [2] was 10%. For the same molecule, the “Population Healthy Nuclei (%)” value [2] was 38%, the “Population Hoechst High Intensity Objects (%)” value [2] was 7% and the “Population Membrane Permeable-Phenotype (%)” value [2] was 12%. The “Population Mitochondria Different-Phenotype (%)” value [2] was 11%, the “Population Mitotic Cells (%)” value [2] was 88% and the “Population Normal (%)” value [2] was 92%. The “Population Pyknosed Nuclei (%)” value [2] was 50%, the “Population Tubulin-Different-Phenotype (%)” value [2] was 20% and the “Total Cell Count” value [2] was 179. The “Population Apoptotic (%)” value [3] was 66%, the “Population Fragmented Nuclei (%)” value [3] was 16% and the “Population Healthy Nuclei (%)” value [3] was 13%. For the same molecule, the “Population Hoechst High Intensity Objects (%)” value [3] was 17%, the “Population Membrane Permeable-Phenotype (%)” value [3] was 0% and the “Population Mitochondria Different-Phenotype (%)” value [3] was 95%. The “Population Mitotic Cells (%)” value [3] was 33%, the “Population Normal (%)” value [3] was 82% and the “Population Pyknosed Nuclei (%)” value [3] was 70%. The “Population Tubulin-Different-Phenotype (%)” value [3] was 95%, the “Total Cell Count” value [3] was 210 and the “Population Apoptotic (%)” value [4] was 19%. For the same molecule, the “Population Fragmented Nuclei (%)” value [4] was 3%, the “Population Healthy Nuclei (%)” value [4] was 34% and the “Population Hoechst High Intensity Objects (%)” value [4] was 2%. For the same molecule, the “Population Membrane Permeable-Phenotype (%)” value [4] was 7%, the “Population Mitochondria Different-Phenotype (%)” value [4] was 55% and the “Population Mitotic Cells (%)” value [4] was 80%. The “Population Normal (%)” value [4] was 97%, the “Population Pyknosed Nuclei (%)” value [4] was 62% and the “Population Tubulin-Different-Phenotype (%)” value [4] was 46%. For the same molecule, the “Total Cell Count” value [4] was 194, the “Population Apoptotic (%)” value [5] was 50% and the “Population Fragmented Nuclei (%)” value [5] was 13%. The “Population Healthy Nuclei (%)” value [5] was 57%, the “Population Hoechst High Intensity Objects (%)” value [5] was 10% and the “Population Membrane Permeable-Phenotype (%)” value [5] was 0%. For the same molecule, the “Population Mitochondria Different-Phenotype (%)” value [5] was 66%, the “Population Mitotic Cells (%)” value [5] was 50% and the “Population Normal (%)” value [5] was 89%. The “Population Pyknosed Nuclei (%)” value [5] was 28%, the “Population Tubulin-Different-Phenotype (%)” value [5] was 34% and the “Total Cell Count” value [5] was 248. The “Population Apoptotic (%)” value [6] was 6%, the “Population Fragmented Nuclei (%)” value [6] was 8% and the “Population Healthy Nuclei (%)” value [6] was 61%. For the same molecule, the “Population Hoechst High Intensity Objects (%)” value [6] was 3%, the “Population Membrane Permeable-Phenotype (%)” value [6] was 6% and the “Population Mitochondria Different-Phenotype (%)” value [6] was 17%. The “Population Mitotic Cells (%)” value [6] was 93%, the “Population Normal (%)” value [6] was 96% and the “Population Pyknosed Nuclei (%)” value [6] was 30%. For the same molecule, the “Population Tubulin-Different-Phenotype (%)” value [6] was 29%, the “Total Cell Count” value [6] was 207 and the “Population Apoptotic (%)” value [7] was 69%. For the same molecule, the “Population Fragmented Nuclei (%)” value [7] was 17%, the “Population Healthy Nuclei (%)” value [7] was 19% and the “Population Hoechst High Intensity Objects (%)” value [7] was 17%. The “Population Membrane Permeable-Phenotype (%)” value [7] was 5%, the “Population Mitochondria Different-Phenotype (%)” value [7] was 97% and the “Population Mitotic Cells (%)” value [7] was 30%. The “Population Normal (%)” value [7] was 82%, the “Population Pyknosed Nuclei (%)” value [7] was 62% and the “Population Tubulin-Different-Phenotype (%)” value [7] was 100%. For the same molecule, the “Total Cell Count” value [7] was 231, the “Population Apoptotic (%)” value [8] was 21% and the “Population Fragmented Nuclei (%)” value [8] was 3%. For the same molecule, the “Population Healthy Nuclei (%)” value [8] was 54%, the “Population Hoechst High Intensity Objects (%)” value [8] was 1% and the “Population Membrane Permeable-Phenotype (%)” value [8] was 2%. The “Population Mitochondria Different-Phenotype (%)” value [8] was 59%, the “Population Mitotic Cells (%)” value [8] was 78% and the “Population Normal (%)” value [8] was 98%. The “Population Pyknosed Nuclei (%)” value [8] was 42%, the “Population Tubulin-Different-Phenotype (%)” value [8] was 59% and the “Total Cell Count” value [8] was 256. For the same molecule, the “Population Apoptotic (%)” value [9] was 35%, the “Population Fragmented Nuclei (%)” value [9] was 10% and the “Population Healthy Nuclei (%)” value [9] was 77%. The “Population Hoechst High Intensity Objects (%)” value [9] was 7%, the “Population Membrane Permeable-Phenotype (%)” value [9] was 1% and the “Population Mitochondria Different-Phenotype (%)” value [9] was 26%. For the same molecule, the “Population Mitotic Cells (%)” value [9] was 64%, the “Population Normal (%)” value [9] was 92% and the “Population Pyknosed Nuclei (%)” value [9] was 12%. For the same molecule, the “Population Tubulin-Different-Phenotype (%)” value [9] was 22%, the “Total Cell Count” value [9] was 484 and the “Population Apoptotic (%)” value [10] was 8%. The “Population Fragmented Nuclei (%)” value [10] was 4%, the “Population Healthy Nuclei (%)” value [10] was 82% and the “Population Hoechst High Intensity Objects (%)” value [10] was 2%. The “Population Membrane Permeable-Phenotype (%)” value [10] was 7%, the “Population Mitochondria Different-Phenotype (%)” value [10] was 7% and the “Population Mitotic Cells (%)” value [10] was 91%. The “Population Normal (%)” value [10] was 97%, the “Population Pyknosed Nuclei (%)” value [10] was 13% and the “Population Tubulin-Different-Phenotype (%)” value [10] was 20%. For the same molecule, the “Total Cell Count” value [10] was 363, the “Population Apoptotic (%)” value [11] was 59% and the “Population Fragmented Nuclei (%)” value [11] was 17%. For the same molecule, the “Population Healthy Nuclei (%)” value [11] was 30%, the “Population Hoechst High Intensity Objects (%)” value [11] was 18% and the “Population Membrane Permeable-Phenotype (%)” value [11] was 0%. For the same molecule, the “Population Mitochondria Different-Phenotype (%)” value [11] was 98%, the “Population Mitotic Cells (%)” value [11] was 40% and the “Population Normal (%)” value [11] was 81%. For the same molecule, the “Population Pyknosed Nuclei (%)” value [11] was 51%, the “Population Tubulin-Different-Phenotype (%)” value [11] was 89% and the “Total Cell Count” value [11] was 227. The “Population Apoptotic (%)” value [12] was 21%, the “Population Fragmented Nuclei (%)” value [12] was 4% and the “Population Healthy Nuclei (%)” value [12] was 77%. For the same molecule, the “Population Hoechst High Intensity Objects (%)” value [12] was 4%, the “Population Membrane Permeable-Phenotype (%)” value [12] was 1% and the “Population Mitochondria Different-Phenotype (%)” value [12] was 29%. The “Population Mitotic Cells (%)” value [12] was 78%, the “Population Normal (%)” value [12] was 95% and the “Population Pyknosed Nuclei (%)” value [12] was 17%. The “Population Tubulin-Different-Phenotype (%)” value [12] was 44% and the “Total Cell Count” value [12] was 383.

From ChEMBL document CHEMBL4689842, “EUbOPEN Chemogenomics Library wave 1” (2021)
